# iPSC survival up: enhancers of single-cell hiPSC survival, primary screen, ATPlite luminescence | 100% = ROCK inhibitor wells, 0% = DMSO | survival enhancement, % at 20 µM | 360,000 compounds, 0.044% hits | AID 602274, 2012; in the data active means survival enhancement above about 18%;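 further: cells exposed to compounds for 16 hours before the ATP read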
# FAS-TE inh: FAS thioesterase domain inhibitors, primary screen, biochemical, fluorescence intensity, uHTS. Fatty acid synthase (Homo sapiens), P49327. recombinant FAS-TE, OMFH fluorogenic substrate, fluorescence endpoint. inhibition, % at 15 µM. 360,000 compounds, 0.67% hits;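 active means compounds whose normalised, plate-corrected inhibition of enzyme fluorescence in the single-dose primary screen is 50% or more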;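 further: 0% = DMSO with enzyme and 100% = substrate without enzyme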
# Target sequence (P49327 whole entry, looked up, the tested form may be a part): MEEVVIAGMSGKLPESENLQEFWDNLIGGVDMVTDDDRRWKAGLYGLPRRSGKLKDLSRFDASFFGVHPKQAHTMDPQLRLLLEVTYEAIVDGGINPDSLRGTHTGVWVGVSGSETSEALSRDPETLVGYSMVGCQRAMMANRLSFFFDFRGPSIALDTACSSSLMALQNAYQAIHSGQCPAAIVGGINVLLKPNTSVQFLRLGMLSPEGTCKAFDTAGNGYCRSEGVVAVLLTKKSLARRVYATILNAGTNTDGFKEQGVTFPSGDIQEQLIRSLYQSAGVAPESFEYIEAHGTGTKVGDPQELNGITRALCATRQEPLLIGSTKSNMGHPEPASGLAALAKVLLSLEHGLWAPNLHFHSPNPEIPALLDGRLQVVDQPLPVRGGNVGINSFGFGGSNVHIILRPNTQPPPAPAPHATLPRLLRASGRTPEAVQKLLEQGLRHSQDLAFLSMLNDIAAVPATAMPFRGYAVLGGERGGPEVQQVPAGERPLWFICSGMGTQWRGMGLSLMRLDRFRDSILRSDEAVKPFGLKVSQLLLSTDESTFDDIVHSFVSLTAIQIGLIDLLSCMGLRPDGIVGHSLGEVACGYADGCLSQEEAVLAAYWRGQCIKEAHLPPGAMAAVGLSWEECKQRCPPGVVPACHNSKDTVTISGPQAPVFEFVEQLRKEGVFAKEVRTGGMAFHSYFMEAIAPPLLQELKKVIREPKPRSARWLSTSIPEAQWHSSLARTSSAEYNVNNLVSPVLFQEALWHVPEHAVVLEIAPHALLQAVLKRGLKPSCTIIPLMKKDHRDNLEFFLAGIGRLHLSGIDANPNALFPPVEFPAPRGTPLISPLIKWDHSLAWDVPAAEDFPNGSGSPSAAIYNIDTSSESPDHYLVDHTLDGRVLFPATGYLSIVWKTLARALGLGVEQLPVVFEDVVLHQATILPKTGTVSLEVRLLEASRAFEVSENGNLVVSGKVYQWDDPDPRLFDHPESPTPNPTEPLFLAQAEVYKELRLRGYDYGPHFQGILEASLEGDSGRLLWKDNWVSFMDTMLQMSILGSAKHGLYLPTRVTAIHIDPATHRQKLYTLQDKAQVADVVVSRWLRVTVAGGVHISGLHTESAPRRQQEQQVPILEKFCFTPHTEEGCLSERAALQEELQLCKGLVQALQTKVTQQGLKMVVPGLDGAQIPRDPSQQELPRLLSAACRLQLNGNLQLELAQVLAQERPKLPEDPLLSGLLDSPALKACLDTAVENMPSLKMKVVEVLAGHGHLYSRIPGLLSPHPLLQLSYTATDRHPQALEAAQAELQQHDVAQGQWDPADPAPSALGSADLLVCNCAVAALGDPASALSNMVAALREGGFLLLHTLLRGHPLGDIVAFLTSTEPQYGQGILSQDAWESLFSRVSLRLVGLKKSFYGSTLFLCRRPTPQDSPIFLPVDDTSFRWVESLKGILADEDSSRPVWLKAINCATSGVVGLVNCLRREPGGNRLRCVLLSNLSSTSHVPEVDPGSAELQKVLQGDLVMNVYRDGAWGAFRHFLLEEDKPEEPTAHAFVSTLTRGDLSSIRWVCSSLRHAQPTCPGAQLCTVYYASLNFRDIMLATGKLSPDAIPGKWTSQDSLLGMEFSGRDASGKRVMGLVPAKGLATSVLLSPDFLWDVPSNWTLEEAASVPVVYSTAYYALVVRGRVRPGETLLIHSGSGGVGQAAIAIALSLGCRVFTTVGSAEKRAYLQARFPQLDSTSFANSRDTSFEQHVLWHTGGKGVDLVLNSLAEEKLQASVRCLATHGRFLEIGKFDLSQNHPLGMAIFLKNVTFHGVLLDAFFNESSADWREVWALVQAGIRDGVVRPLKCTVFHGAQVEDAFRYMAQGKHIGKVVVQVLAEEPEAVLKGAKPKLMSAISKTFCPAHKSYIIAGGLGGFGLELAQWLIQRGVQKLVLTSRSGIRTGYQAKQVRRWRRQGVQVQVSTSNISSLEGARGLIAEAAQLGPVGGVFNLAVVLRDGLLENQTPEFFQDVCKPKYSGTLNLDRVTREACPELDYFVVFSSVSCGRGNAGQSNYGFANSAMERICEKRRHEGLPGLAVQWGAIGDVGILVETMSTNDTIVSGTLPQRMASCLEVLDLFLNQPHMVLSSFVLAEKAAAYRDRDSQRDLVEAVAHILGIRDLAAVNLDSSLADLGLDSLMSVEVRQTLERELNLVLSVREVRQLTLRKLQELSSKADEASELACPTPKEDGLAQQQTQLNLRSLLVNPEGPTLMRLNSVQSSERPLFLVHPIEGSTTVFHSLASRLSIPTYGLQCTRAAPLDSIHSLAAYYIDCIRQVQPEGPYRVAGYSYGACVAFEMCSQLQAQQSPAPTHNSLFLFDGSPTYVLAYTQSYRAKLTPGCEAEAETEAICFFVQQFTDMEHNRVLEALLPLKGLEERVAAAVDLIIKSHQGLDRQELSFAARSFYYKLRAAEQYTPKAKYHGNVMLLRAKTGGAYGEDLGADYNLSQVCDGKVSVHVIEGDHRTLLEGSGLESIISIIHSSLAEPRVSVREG
# Arrestin-AP2 inh: inhibitors of beta-arrestin/AP2 binding, primary screen, biochemical, GPCR trafficking, flow cytometry | beta-arrestin 1 C-terminal peptide binding to AP2 beta2-adaptin appendage (human) | FITC-arrestin peptide / GST-AP2 beads; AP2 beta2 appendage carries R879A mutation | inhibition, % at 10 µM | 340,000 compounds, 0.31% hits | AID 504490, 2011;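 active means inhibition above a set limit, near 3 SD of compounds lacking own fluorescence, cut at about 54% in these data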;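 further: plate controls were DMSO wells for no effect and 5 µM unlabelled arrestin peptide for full effect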
#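 System: GST-AP2 R879A bound to glutathione beads, E. coli-expressed. Also added: 50 nM FITC-arrestin peptide. Schedule: compound with beads 12 min RT, then probe 1 h RT. Signal: bead flow cytometry, FITC channel. Read-out basis: percent response.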
# H9c2 protect: cardioprotection against H2O2-induced cell death, primary screen, uHTS, H9c2 cells, ATPLite luminescence; H9c2 cardiomyocytes, H2O2 injury protection, 2 h; protection from H2O2 cell death, % at 20 µM; 360,000 compounds, 0.63% hits;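 active means compounds giving at least 50% protection of heart cells from peroxide-induced death in the single-dose screen, raw or plate-pattern-corrected value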;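 further: 0% = DMSO wells with peroxide and 100% = DMSO wells without peroxide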
# SENP1 inh: human SENP1 catalytic domain inhibitors, primary screen, biochemical, FRET, uHTS | 360,000 compounds, 0.21% hits | inhibition, % at 10 µM | recombinant SENP1 catalytic domain, CyPet-SUMO1-YPet FRET cleavage | Sentrin-specific protease 1 (Homo sapiens), Q9P0U3;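 active means inhibition at least 30% at 10 µM, raw YFP signal under a set limit, fluorescence ratio 0.5 to 1.5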;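 further: 0% = enzyme with DMSO and 100% = no enzyme wells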
#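 System: Recombinant human SENP1 catalytic domain, His6-tagged | Incubation: Enzyme reaction for 50 min at room temperature, dark | Medium: Tris pH 8 with BME, BSA, NP40 and catalase | Also added: 25 nM SUMO1 FRET substrate | Compound: 10 µM single point, 0.5% DMSO | Measured by: FRET fluorescence in CFP and YFP emission channels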
# GRIN3A LBD mod: binders of NR3A ligand-binding domain, primary screen, biophysical, differential scanning fluorimetry, uHTS; Glutamate receptor ionotropic, NMDA 3A (GRIN3A) ligand-binding domain; NR3A LBD differential scanning fluorimetry, Tm shift; 0% = protein alone, 100% = glycine-bound protein; Tm shift relative to glycine control, % at 25 µM; 340,000 compounds, 2.5% hits; AID 1259313, 2017;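 active means melting temperature shift of at least 10% of the positive control shift, at one fixed dose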
# An asterisk follows results filed as active; nt = no result shown. Only some compounds are listed: those with a hit (about 4% of all), similar ones and a draw of the others.
SMILES,iPSC survival up,FAS-TE inh,Arrestin-AP2 inh,H9c2 protect,SENP1 inh,GRIN3A LBD mod
CN1CCC(N(C)C(=O)c2cc(-c3ccc(F)cc3)nc3ccccc23)CC1,2,-6,13,3,2,-1
Cc1ccc(C)c(NC(=O)CSc2nnc(C)c(=O)n2N)c1,0,-10,4,-2,3,-3
COc1cccc(-c2csc(Nc3ccc(Oc4ccccc4)cc3)n2)c1,0,25,nt,-6,2,nt
CCCCC(=O)Nc1ccc(C(=O)Nc2ccc(S(=O)(=O)N3CCCC3)cc2)cc1,0,-15,13,7,2,31*
CCC(=O)Nc1ccc(-c2nnc(-c3ccccc3)o2)cc1,-1,-6,6,-11,1,-3
CC(=O)C1=C(C)OC(N)=C(C#N)C1c1ccncc1 (configuration not stated),8,-2,19,7,-2,11*
Cc1ccc2[nH]c3c(c2c1)CCc1cn[nH]c1-3,1,-21,5,-11,-14,28*
O=C(c1ccc(COc2ccc(Br)cc2)o1)N1N=C(C(F)F)CC1(O)C(F)F (configuration not stated),2,42,-16,-12,1,19*
O=C(NC(Cc1c[nH]c2ccccc12)C(=O)O)/C(=C/c1ccc(F)cc1)NC(=O)c1ccccc1 (configuration not stated),0,1,-10,8,1,0
Cc1ccc(C)c(NC(=O)CCC(=O)N/N=C/c2cc([N+](=O)[O-])ccc2O)c1,-1,28,-5,64*,2,-13
O=C(Nc1ccc(Cl)cc1)Nc1nnc(CSc2ccc(Cl)cc2)s1,-3,6,-8,-29,2,27*
O=C(OCC(=O)N1CCCCCC1)c1n[nH]c(=O)c2ccccc12,0,-10,17,51*,1,-1
COC(=O)c1sccc1NC(=O)c1cccnc1,0,-9,4,-2,-1,669*
Oc1ccccc1C=NNc1nc2ccccc2s1,-3,7,5,-9,-50,31*
C=CCOc1cccn2c(N(C=O)Cc3ccccc3)c(CC)nc12,0,0,nt,-12,-6,nt
CC(C)c1ccc(S(=O)(=O)N2CCN(CC(=O)c3ccc(O)c(O)c3)CC2)cc1,0,1,-12,56*,-4,nt
CC(=O)Nc1ccc(Nc2nccc(C)n2)cc1,0,-12,nt,3,1,nt
CCOC(=O)/C(C#N)=C/c1c(Oc2cc(C)cc(C)c2)nc2ccccn2c1=O,-2,-9,2,-3,-58,15*
Nc1nc(=S)ss1,4,-10,28,29,2,3
Cc1ccc(NS(=O)(=O)c2ccc(OCC(=O)Nc3cccc([N+](=O)[O-])c3)c(C)c2)cc1,0,37,1,1,1,26*
COc1ccc(Nc2nc(-c3cccc(OC)c3O)nc3ccccc23)cc1,0,29,12,0,1,11*
COc1cc(OC)c(OC)cc1/C=C/C(=O)OCC(=O)Nc1c(C)n(C)n(-c2ccccc2)c1=O,0,-7,1,10,-13,-3
CCC(=O)N[C@H]1CC[C@@H](CCn2cc(C3CC3)nn2)O[C@@H]1CO,nt,nt,nt,nt,1,nt
Cc1ccc(/C=C2\SC(=S)N(CCCC(=O)Nc3nccs3)C2=O)cc1,0,-4,-9,10,1,10*
C/C(N)=C(/C#N)C(=O)CSc1nnc(-c2ccccc2Br)o1,0,0,2,-11,0,-1
SMILES,iPSC survival up,FAS-TE inh,Arrestin-AP2 inh,H9c2 protect,SENP1 inh,GRIN3A LBD mod
Cc1cc(C(C)(C)C)cc(C)c1CCNC(=O)c1c(C)noc1C,0,-6,-5,-10,-1,-3
COc1ccccc1NS(=O)(=O)c1cc(NC(=O)C2CCC2)ccc1N1CCCCC1,1,36,17,-5,0,0
CC(Oc1ccccc1)C(=O)NNC(=O)c1ccccn1 (configuration not stated),-2,-10,2,35,1,3
CCOC(=O)C1=C(COC(=O)COc2ccccc2C=O)NC(=O)NC1C (configuration not stated),-3,-7,10,4,-3,-1
O=C(Nc1nc(-c2cccs2)cs1)c1ccc(Cl)s1,-3,28,30,-7,-11,28*
O=C(CCCOc1ccc(Cl)cc1Cl)N/N=C/c1ccccc1O,0,15,9,36,-2,18*
Nn1c(COc2ccccc2F)nnc1SCC(=O)NCC1CCCO1 (configuration not stated),0,-4,nt,-2,1,nt
COc1ccc(CN2C(=O)C(CC(=O)NCc3cccs3)CC(C(=O)N(C(C)C)C(C)C)=C2C)cc1 (configuration not stated),-2,0,nt,2,1,nt
COc1cc(NS(=O)(=O)c2ccc(C)cc2)c2c(c1N)C(=O)c1ccccc1C2=O,-3,21,nt,0,18,nt
S=C1NC2(CCCCC2)Nc2ccccc21,1,-8,4,8,-49,12*
O=C(Nc1nc(-c2ccccn2)cs1)c1ccc2c(c1)OCCO2,-3,2,-3,-15,1,-10
CS(=O)(=O)c1ccc(C(=O)Nc2ccc(-c3nc4ccccc4[nH]3)cc2)cc1,-1,-3,8,-1,-21,32*
Cc1c(C(=O)NNC(=O)c2csc(N3CCOCC3)n2)oc2ccc(Br)cc12,4,3,nt,3,-6,nt
CCCCC1CC2=C(C(=O)OC(C)(C)O2)C(c2ccc(Cl)cc2)O1 (configuration not stated),-2,24,nt,-2,0,nt
Cc1ccc(S(=O)(=O)Nc2cccc(-c3ccc(N4CCCCCC4)nn3)c2)cc1C,0,39,-3,-10,-3,2
CC(=O)Nc1ccc(C(=O)Nc2nc(-c3ccccn3)cs2)cc1,0,-2,-17,70*,0,-16
O=C(Nc1cc([N+](=O)[O-])c2[nH]c(=O)c3ccccc3c2c1)C(F)(F)F,-1,0,17,42,1,44*
Cc1nc(-c2ccc(NC(=O)c3ccc(Br)o3)cc2)cs1,0,6,-9,-15,0,20*

# Screening results (PubChem)
